KCC2 mod: KCC2 (human) Cl- transport modulation; 2.2% of 190,000 active; Q9H2X9; B-score of Tl+ flux slope (higher = more flux/activation; lower = inhibition) at 10 µM; KCC2 cells, thallium flux FluoZin-2 fluorescence;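 active = thallium flux slope and its plate-corrected score both differing from the plate sample mean at a set confidence after two filtering rounds, in either direction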;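 also: slope of fluorescence scaled to starting intensity during 10 to 20 s after thallium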
KCNK9 block: human KCNK9 channel inhibition; Q9NPC2; HEK293 KCNK9, FluxOR thallium flux fluorescence; hits give low values; B-score at 10 µM; 1.2% of 310,000 active; AID 488922;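 active = ratio B-score over 3 SD below the library mean, with starting fluorescence within 5 SD of its mean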;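 also: negative B-score means less thallium flux so channel inhibition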
hERG protect: compounds protecting human hERG from proarrhythmic drug block | Q12809 | CHO-hERG, FluxOR thallium flux, dofetilide IC70 present | AID 1511 | 0.51% of 310,000 active | activation (rescue from dofetilide block), less the hit threshold, % at 10 µM;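 active = activation above the mean of controls blocked by dofetilide plus 5 SD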;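 also: thallium influx through hERG after potassium depolarization seen as dye fluorescence rise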
Target sequence (Q12809 whole entry, looked up): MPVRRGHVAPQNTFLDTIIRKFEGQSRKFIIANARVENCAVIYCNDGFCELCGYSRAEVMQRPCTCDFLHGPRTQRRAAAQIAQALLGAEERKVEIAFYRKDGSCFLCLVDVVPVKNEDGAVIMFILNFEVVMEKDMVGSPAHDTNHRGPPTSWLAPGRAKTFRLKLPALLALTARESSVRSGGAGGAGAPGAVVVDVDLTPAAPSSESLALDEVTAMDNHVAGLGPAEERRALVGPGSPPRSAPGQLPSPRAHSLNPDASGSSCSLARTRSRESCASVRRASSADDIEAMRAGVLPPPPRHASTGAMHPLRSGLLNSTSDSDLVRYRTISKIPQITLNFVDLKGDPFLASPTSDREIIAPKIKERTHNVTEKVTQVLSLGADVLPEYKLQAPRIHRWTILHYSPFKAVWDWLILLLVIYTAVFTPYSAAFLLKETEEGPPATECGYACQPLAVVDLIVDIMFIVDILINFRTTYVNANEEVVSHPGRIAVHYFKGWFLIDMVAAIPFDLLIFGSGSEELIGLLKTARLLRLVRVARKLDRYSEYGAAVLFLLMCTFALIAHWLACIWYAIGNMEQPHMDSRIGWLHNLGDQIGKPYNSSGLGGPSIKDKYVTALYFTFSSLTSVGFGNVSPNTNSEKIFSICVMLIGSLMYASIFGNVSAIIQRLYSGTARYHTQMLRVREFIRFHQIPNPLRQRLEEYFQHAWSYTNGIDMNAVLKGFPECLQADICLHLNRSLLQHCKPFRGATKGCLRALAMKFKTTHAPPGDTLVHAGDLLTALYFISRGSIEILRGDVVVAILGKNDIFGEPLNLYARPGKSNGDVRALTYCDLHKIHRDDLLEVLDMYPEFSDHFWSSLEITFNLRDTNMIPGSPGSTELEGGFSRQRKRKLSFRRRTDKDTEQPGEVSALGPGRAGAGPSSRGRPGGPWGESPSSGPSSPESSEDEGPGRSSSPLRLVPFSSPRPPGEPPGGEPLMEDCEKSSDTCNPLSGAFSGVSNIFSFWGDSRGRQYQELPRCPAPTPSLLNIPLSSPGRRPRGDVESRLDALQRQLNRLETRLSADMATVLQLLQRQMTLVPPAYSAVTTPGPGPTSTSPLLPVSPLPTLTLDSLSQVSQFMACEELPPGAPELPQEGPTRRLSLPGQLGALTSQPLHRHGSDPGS
KCNQ1 act: potentiates or activates the human KCNQ1 potassium channel; B-score at 10 µM; 0.35% of 310,000 active; P51787; CHO-K1 KCNQ1, thallium flux FluxOR fluorescence; hits give high values;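 active = fluorescence ratio B-score, a plate-corrected score, at least three library SD, with initial intensity B-score within 5 SD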
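assay system = KCNQ1-transfected CHO-K1 cells | medium = assay buffer with matched DMSO | probe or stimulus = depolarizing K+/Tl+ stimulus, K2SO4 and Tl2SO4 each 12.5 mM in 5x stock | dosing = single dose | incubation = dye 90 min, compound 20 min, room temperature | detection = kinetic FluxOR fluorescence, 10 s baseline plus 110 s post-stimulus | evaluation = ratio B score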
KCNK3 inh: human KCNK3 channel inhibition, primary screen | O14649 | CHO-KCNK3 thallium flux, FluxOR fluorescence; hits give low values | B-score at 10 µM | 0.84% of 340,000 active | AID 602410;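 active = B-score under library mean minus 4 SD, starting fluorescence ratio at most library mean plus 5 SD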;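 also: more negative B-score means stronger inhibition of thallium flux through KCNK3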
KCNQ1 block: blocks the human KCNQ1 potassium channel; B-score at 10 µM; 1.3% of 310,000 active; CHO-K1 KCNQ1, FluxOR thallium flux fluorescence; hits give high values; P51787;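 active = compounds whose thallium flux B-score, printed positive for inhibition, exceeds three library SD while starting fluorescence stays within three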;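 also: channel opened by potassium depolarization with thallium stimulus after 20 min compound exposure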
KCNQ1 block val: confirmation of human KCNQ1 potassium channel inhibitors. 93% of 1,600 active. inhibition, % at 10 µM. KCNQ1 cell line, FluxOR thallium flux fluorescence. shares compounds with KCNQ1 block;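 active = primary screen active, with duplicate mean exceeding buffer control mean plus 3 SD of buffer wells, cut at about 28% in these data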;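 also: 0% = buffer control ratio and 100% = XE991 inhibitor control ratio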
CHO Tl flux: counter-screen for KCNQ1 inhibitors: effect in parental CHO cells | AID 588366 | parental CHO-K1, FluxOR thallium flux fluorescence ratio; hits give low values; zero means no signal rise above baseline | shares compounds with KCNQ1 block | fluorescence ratio (Tl flux) at 10 µM | 21% of 1,600 active;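 active = mean of duplicate thallium-flux fluorescence ratios in parental host cells more than 5 SD below the buffer control mean, cut at about 0.38 in these data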;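 also: ratio is peak minus minimum fluorescence divided by baseline fluorescence; actives read low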
KCNQ1 ephys val: blocks human KCNQ1 current in automated patch clamp; shares compounds with KCNQ1 block; KCNQ1-CHO cells; calls only at 10 µM; 20% of 490 active; AID 624120;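 active = KCNQ1 current drop exceeding 3 SD of negative control wells, seen in both duplicate runs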;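 also: steady state current during a 2 s step from -80 to +40 mV; negative values mean current inhibition and positive values mean potentiation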
KCNQ2 spec: rat KCNQ2 inhibition in KCNQ1 inhibitor specificity screen; KCNQ2 cells, FluxOR thallium flux fluorescence; AID 651746; 71% of 1,600 active; inhibition, % at 10 µM; shares compounds with KCNQ1 block;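 active = mean percent inhibition of the KCNQ2 thallium signal more than 5 SD above the buffer-only control wells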;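 also: KCNQ2 expressed in CHO cells; 0% = buffer control wells and 100% = XE-991 inhibitor control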
KCNQ1 KCNE1 spec: human KCNQ1/KCNE1 inhibition in KCNQ1 specificity screen; shares compounds with KCNQ1 block; KCNQ1/KCNE1 cells, FluxOR thallium flux fluorescence; inhibition, % at 10 µM; 77% of 1,600 active; AID 652147;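 active = mean percent inhibition of duplicate wells above the buffer-only control mean plus 3 SD of those controls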;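 also: 0% = buffer only wells and 100% = XE-991 inhibitor control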
* hit, by the source's call; i = inactive; / = not tested or not shown; + = active, no number. Shown are actives, neighbours in structure and some others; about 4.1% of the full set was active somewhere.

SMILES	KCC2 mod	KCNK9 block	hERG protect	KCNQ1 act	KCNK3 inh	KCNQ1 block	KCNQ1 block val	CHO Tl flux	KCNQ2 spec	KCNQ1 KCNE1 spec	others
CC(=NNC(=O)CSc1nc2ccccc2o1)c1ccco1	/	/	/	/	i	/	/	/	/	/
COC(=O)c1ccccc1N/C=C1\CCc2c(c(C)nn2-c2ccccn2)C1=O	/	i	-14.7	i	i	6*	95.5*	0.506	96.7%*	141.0%*	KCNQ1 ephys val=i
COc1ccc(-c2csc(NC(=O)C3CC(=O)N(Cc4ccccc4)C3)n2)cc1OC (stereo not given)	/	i	-12.4	i	i	6*	123.0*	0.381	92.7%*	163.0%*	KCNQ1 ephys val=i
CCc1cc2c(=O)n(Cc3ccco3)c(SCC(=O)NC3CCS(=O)(=O)C3)nc2s1 (stereo not given)	-1.3	i	-5.0	i	i	i	/	/	/	/
N#Cc1ccc(NC(=S)Nc2ccccc2)cc1	-0.373	i	-8.1	i	i	7*	0.0	0.611	i	55.5%*
COc1ccc(Nc2nc(-c3cccs3)nc3ccccc23)c(OC)c1	-1.66	i	-6.8	i	i	8*	132.5*	0.326*	131.3%*	+
CCOc1ccc2[nH]c3c(NCC(C)C)ncnc3c2c1	/	i	-16.4	i	i	6*	69.0*	0.444	93.7%*	69.5%*
Cc1ccc(C(C)(C)C)cc1S(=O)(=O)Nc1cccc(C(=O)N2CCN(c3ccccn3)CC2)c1	/	/	/	/	i	/	/	/	/	/
S=C(NCc1ccc(Cl)cc1)Nc1ccncc1	/	i	-21.1	i	i	11*	144.5*	0.441	98.3%*	136.0%*	KCNQ1 ephys val=+
Cc1nonc1NC(=O)CSc1nc(C23CC4CC(CC(C4)C2)C3)nc2ccccc12	0.644	i	-6.5	i	i	i	/	/	/	/
Cc1nc(C(=O)Nc2cc(Cl)ccc2Cl)nn1-c1cc(OC(C)C)c(Cl)cc1Cl	-0.402	i	-9.0	i	i	i	/	/	/	/
C=CCn1c(SCC(=O)Nc2ccc3c(c2)CCC3)nc2ccccc2c1=O	-0.453	i	-1.7	i	i	i	/	/	/	/
COc1cc(NS(=O)(=O)c2ccc(NC(=O)CCC(=O)O)cc2)nc(OC)n1	/	i	-0.8	i	i	i	/	/	/	/
OCCC1CN(Cc2nc(-c3ccc(F)cc3)cs2)CCN1CCc1ccccc1 (stereo not given)	-2.84	i	-18.1	i	i	i	/	/	/	/
CN(Cc1nc2ccccc2c(=O)[nH]1)C(=O)COc1ccccc1Cc1ccccc1	/	/	/	/	i	/	/	/	/	/
CNC(=O)NNC(=O)c1nc(-c2ccccc2)c(C)o1	0.31	i	-9.0	i	i	i	/	/	/	/
Cc1nn(-c2ccc(N3CCCCC3)nn2)c(C)c1CCC(=O)Nc1cc(F)ccc1F	/	i	-21.1	i	i	i	/	/	/	/
Cc1ccc(C(=O)NCC(=O)N(C)Cc2ccc(Cl)cc2Cl)s1	/	/	/	/	i	/	/	/	/	/
Cc1c(C)n(C(=O)CSc2nc3ccccc3[nH]2)c2ccccc12	-0.536	i	0.6	i	i	7*	139.0*	0.394	123.7%*	190.0%*	KCNQ1 ephys val=i
Cc1ccccc1OCCCCc1c(C)n[nH]c1C	/	i	-11.7	i	i	7*	109.0*	0.439	97.0%*	80.5%*	KCNQ1 ephys val=i
S=C(Nc1ccccc1)Nc1cccc(Br)c1	1.3	i	-18.1	i	i	8*	60.0*	0.473	i	60.0%*
CCOc1ccc2noc3c2c1C(=O)c1ccccc1-3	/	i	-47.7	i	i	32*	+	0.018*	i	i
